Results: ChEMBL document CHEMBL3425481, “Design, synthesis and anticancer activity of matrine-1H-1,2,3-triazole-chalcone conjugates” (Bioorg Med Chem Lett, 2015)
Calls of active or inactive are those of the source. The calls are words filed in the database; no cut-off is given here.

Experiments:
A549 [1] = test: Antitumor activity against human A549 cells xenografted in Balb/ca-nu mouse assessed as tumor growth inhibition at 10 mg/kg, iv dosed every 3 days for total of 7 dosing rounds measured on day 20 after treatment; type: functional; conditions: read-out: TGI
Method in brief: (§1)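 A549 xenograft in mice, dosed by tail vein injection every 3 days; vehicle saline plus 0.2% Tween 80. n = 8 per treatment group, 6 in the vehicle group. Mean ± SE.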

MCF7 = test: Antiproliferative activity against human MCF7 cells assessed as inhibition of cell proliferation incubated for 48 hrs by CCK8 assay; type: functional, cell-based; conditions: MCF7, 48 h
Method in brief: (§2)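 Human A549 lung, Hela cervical, Bel-7402 hepatocellular and MCF-7 breast cancer cells, plus mouse embryo fibroblast NIH3T3, tested for anti-proliferative activity by CCK-8 assay. For the matrine combination tests, the chalcone and matrine were used at a 1:1 molar ratio; values given as IC50.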

A549 [2] = test: Induction of apoptosis in human A549 cells assessed as viable cells level at 2 times antiproliferative IC50 incubated for 24 hrs by Annexin V-FITC/propidium iodide double staining based flow cytometry (reference value: 99.7%); type: functional
A549 [3] = test: Induction of apoptosis in human A549 cells assessed as late apoptosis cells level at 0.5 times antiproliferative IC50 incubated for 24 hrs by Annexin V-FITC/propidium iodide double staining based flow cytometry (reference value: 0.127%); type: functional
A549 [4] = test: Antitumor activity against human A549 cells xenografted in Balb/ca-nu mouse assessed as tumor growth inhibition at 2.5 mg/kg, iv dosed every 3 days for total of 7 dosing rounds measured on day 16 after treatment; type: functional; conditions: read-out: TGI; method in brief: as §1
A549 [5] = test: Antitumor activity against human A549 cells xenografted in Balb/ca-nu mouse assessed as tumor growth inhibition at 5 mg/kg, iv dosed every 3 days for total of 7 dosing rounds measured on day 18 after treatment; type: functional; conditions: read-out: TGI; method in brief: as §1
A549 [6] = test: Antitumor activity against human A549 cells xenografted in Balb/ca-nu mouse assessed as tumor growth inhibition at 2.5 mg/kg, iv dosed every 3 days for total of 7 dosing rounds measured on day 12 after treatment; type: functional; conditions: read-out: TGI; method in brief: as §1
A549 [7] = test: Induction of apoptosis in human A549 cells assessed as late apoptosis cells level at 2 times antiproliferative IC50 incubated for 24 hrs by Annexin V-FITC/propidium iodide double staining based flow cytometry (reference value: 0.127%); type: functional
A549 [8] = test: Induction of apoptosis in human A549 cells assessed as late apoptosis cells level at IC50 incubated for 24 hrs by Annexin V-FITC/propidium iodide double staining based flow cytometry (reference value: 0.127%); type: functional
A549 [9] = test: Antitumor activity against human A549 cells xenografted in Balb/ca-nu mouse assessed as tumor growth inhibition at 2.5 mg/kg, iv dosed every 3 days for total of 7 dosing rounds measured on day 20 after treatment; type: functional; conditions: read-out: TGI; method in brief: as §1
A549 [10] = test: Induction of apoptosis in human A549 cells assessed as early apoptosis cells level at 2 times antiproliferative IC50 incubated for 24 hrs by Annexin V-FITC/propidium iodide double staining based flow cytometry (reference value: 0.116%); type: functional
A549 [11] = test: Antitumor activity against human A549 cells xenografted in Balb/ca-nu mouse assessed as tumor growth inhibition at 10 mg/kg, iv dosed every 3 days for total of 7 dosing rounds measured on day 16 after treatment; type: functional; conditions: read-out: TGI; method in brief: as §1
A549 [12] = test: Induction of apoptosis in human A549 cells assessed as necrosis cells level at 2 times antiproliferative IC50 incubated for 24 hrs by Annexin V-FITC/propidium iodide double staining based flow cytometry (reference value: 0.042%); type: functional
A549 [13] = test: Antitumor activity against human A549 cells xenografted in Balb/ca-nu mouse assessed as tumor growth inhibition at 5 mg/kg, iv dosed every 3 days for total of 7 dosing rounds measured on day 14 after treatment; type: functional; conditions: read-out: TGI; method in brief: as §1
A549 [14] = test: Induction of apoptosis in human A549 cells assessed as necrosis cells level at IC50 incubated for 24 hrs by Annexin V-FITC/propidium iodide double staining based flow cytometry (reference value: 0.042%); type: functional
HeLa = test: Antiproliferative activity against human HeLa cells assessed as inhibition of cell proliferation incubated for 48 hrs by CCK8 assay; type: functional, cell-based; method in brief: as §2
A549 [15] = test: Antitumor activity against human A549 cells xenografted in Balb/ca-nu mouse assessed as tumor growth inhibition at 5 mg/kg, iv dosed every 3 days for total of 7 dosing rounds measured on day 12 after treatment; type: functional; conditions: read-out: TGI; method in brief: as §1
A549 [16] = test: Induction of apoptosis in human A549 cells assessed as early apoptosis cells level at IC50 incubated for 24 hrs by Annexin V-FITC/propidium iodide double staining based flow cytometry (reference value: 0.116%); type: functional
A549 [17] = test: Antitumor activity against human A549 cells xenografted in Balb/ca-nu mouse assessed as tumor growth inhibition at 5 mg/kg, iv dosed every 3 days for total of 7 dosing rounds measured on day 10 after treatment; type: functional; conditions: read-out: TGI; method in brief: as §1
A549 [18] = test: Antitumor activity against human A549 cells xenografted in Balb/ca-nu mouse assessed as tumor growth inhibition at 2.5 mg/kg, iv dosed every 3 days for total of 7 dosing rounds measured on day 10 after treatment; type: functional; conditions: read-out: TGI; method in brief: as §1
A549 [19] = test: Antitumor activity against human A549 cells xenografted in Balb/ca-nu mouse assessed as tumor growth inhibition at 5 mg/kg, iv dosed every 3 days for total of 7 dosing rounds measured on day 20 after treatment; type: functional; conditions: read-out: TGI; method in brief: as §1
[20] = Antiproliferative activity against mouse NIH/3T3 cells assessed as inhibition of cell proliferation incubated for 48 hrs by CCK8 assay; type: cell-based; conditions: NIH3T3, 48 h; method in brief: as §2
A549 [21] = test: Antitumor activity against human A549 cells xenografted in Balb/ca-nu mouse assessed as tumor growth inhibition at 10 mg/kg, iv dosed every 3 days for total of 7 dosing rounds measured on day 8 after treatment; type: functional, organism-based; set-up: dose 10 mg/kg; method in brief: as §1
A549 [22] = test: Antitumor activity against human A549 cells xenografted in Balb/ca-nu mouse assessed as tumor growth inhibition at 10 mg/kg, iv dosed every 3 days for total of 7 dosing rounds measured on day 10 after treatment; type: functional; conditions: read-out: TGI; method in brief: as §1
A549 [23] = test: Induction of apoptosis in human A549 cells assessed as viable cells level at 0.5 times antiproliferative IC50 incubated for 24 hrs by Annexin V-FITC/propidium iodide double staining based flow cytometry (reference value: 99.7%); type: functional
A549 [24] = test: Antitumor activity against human A549 cells xenografted in Balb/ca-nu mouse assessed as tumor growth inhibition at 2.5 to 10 mg/kg, iv dosed every 3 days for total of 7 dosing rounds measured after 20 days post dose; type: functional, organism-based; method in brief: as §1
A549 [25] = test: Antitumor activity against human A549 cells xenografted in Balb/ca-nu mouse assessed as tumor growth inhibition at 2.5 mg/kg, iv dosed every 3 days for total of 7 dosing rounds measured on day 18 after treatment; type: functional; conditions: read-out: TGI; method in brief: as §1
A549 [26] = test: Antitumor activity against human A549 cells xenografted in Balb/ca-nu mouse assessed as tumor growth inhibition at 10 mg/kg, iv dosed every 3 days for total of 7 dosing rounds measured on day 18 after treatment; type: functional; conditions: read-out: TGI; method in brief: as §1
A549 [27] = test: Antitumor activity against human A549 cells xenografted in Balb/ca-nu mouse assessed as tumor growth inhibition at 2.5 mg/kg, iv dosed every 3 days for total of 7 dosing rounds measured on day 14 after treatment; type: functional; conditions: read-out: TGI; method in brief: as §1
A549 [28] = test: Antitumor activity against human A549 cells xenografted in Balb/ca-nu mouse assessed as tumor growth inhibition at 5 mg/kg, iv dosed every 3 days for total of 7 dosing rounds measured on day 16 after treatment; type: functional; conditions: read-out: TGI; method in brief: as §1

## O=C(/C=C/c1cccc(Cl)c1)c1ccc(OCc2cn([C@H]3CC(=O)N4C[C@@H]5CCCN6CCC[C@@H]([C@H]56)[C@H]4C3)nn2)cc1O
A549 [1]
  inhibition in vivo at 10 mg/kg: 89.6%
MCF7
  IC50: 6.25 µM
A549 [2]
  Activity: 30.1%
A549 [3]
  Activity: 16.3%
A549 [4]
  inhibition in vivo at 2.5 mg/kg: 33.2%
A549 [5]
  inhibition in vivo at 5 mg/kg: 60.5%
A549 [6]
  inhibition in vivo at 2.5 mg/kg: 12.2%
A549 [7]
  Activity: 33.1%
A549 [8]
  Activity: 16.2%
A549 [9]
  inhibition in vivo at 2.5 mg/kg: 43.9%
A549 [10]
  Activity: 34.2%
A549 [11]
  inhibition in vivo at 10 mg/kg: 83.7%
A549 [12]
  Activity: 2.57%
A549 [13]
  inhibition in vivo at 5 mg/kg: 45.9%
A549 [14]
  Activity: 4.95%
HeLa
  IC50: 7.31 µM
A549 [15]
  inhibition in vivo at 5 mg/kg: 34.8%
A549 [16]
  Activity: 31.1%
A549 [17]
  inhibition in vivo at 5 mg/kg: 29%
A549 [18]
  inhibition in vivo at 2.5 mg/kg: 5.4%
A549 [19]
  inhibition in vivo at 5 mg/kg: 64.8%
[20]
  IC50: 39.2 µM
A549 [21]
  TGI: Active
A549 [22]
  inhibition in vivo at 10 mg/kg: 60.5%
A549 [23]
  Activity: 57.9%
A549 [24]
  TGI: Dose-dependent effect
A549 [25]
  inhibition in vivo at 2.5 mg/kg: 38.8%
A549 [26]
  inhibition in vivo at 10 mg/kg: 86.9%
A549 [27]
  inhibition in vivo at 2.5 mg/kg: 23.3%
A549 [28]
  inhibition in vivo at 5 mg/kg: 54.9%
